# ChEMBL document CHEMBL2150951, “Studies on the antimicrobial properties of N-acylated ciprofloxacins” (2012)
# Activity calls are given as the source filed them. The calls are words filed in the database; no cut-off is given here.
# What was measured:
# Staphylococcus aureus [1] = assay: Antibacterial activity against methicillin-resistant Staphylococcus aureus isolate CBD 635 at 50 ug per disc by Kirby-Bauer disc diffusion assay; assay type: functional; conditions: read-out: DIZ
# How it was run: (§1)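 Kirby-Bauer disk diffusion with 50 µg compound per 6 mm paper disk. Organisms were grown and plated by an earlier method. The zone-of-inhibition diameter was recorded to the nearest mm and averaged over three independent experiments. No zone was reported as 6 mm, the disk diameter.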
# Bartonella elizabethae = assay: Antibacterial activity against Bartonella elizabethae F9251 at 20 ug per disc after 7 days by Kirby-Bauer disc diffusion assay; assay type: functional; conditions: F9251, 168 h, read-out: DIZ
# How it was run: (§2)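 Each paper disk was loaded with 20 µl of a 1 mg/ml solution, dried for 20 min and stored desiccated at 4 °C. Growth from 4-day plates was suspended in heart infusion broth to McFarland 2.0 and swabbed onto chocolate agar (heart infusion agar base with 5% bovine hemoglobin). Plates were incubated 1 week at 37 °C in 5% CO2. Zone diameter was read to the nearest mm, in triplicate and averaged.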
# Bacillus anthracis = assay: Antibacterial activity against Bacillus anthracis sterne at 50 ug per disc by Kirby-Bauer disc diffusion assay; assay type: functional; conditions: read-out: DIZ; how it was run: as §1
# Escherichia coli [2] = assay: Antibacterial activity against Escherichia coli DH5alpha at 50 ug per disc by Kirby-Bauer disc diffusion assay; assay type: functional; conditions: DH5[alpha], read-out: DIZ
# How it was run: (§3)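 Disks carried 50 µg of compound. Zone diameter was measured to the nearest mm and averaged over three independent experiments. A value of 6 mm, the disk diameter, was recorded where no inhibition was seen.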
# Staphylococcus aureus [3] = assay: Antibacterial activity against methicillin-resistant Staphylococcus aureus ATCC 43300; assay type: functional
# How it was run: (§4)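 MIC against S. aureus strains was run by an earlier published procedure, tested in triplicate. Values were averaged and expressed as µg/ml of compound.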
# Staphylococcus aureus [4] = assay: Antibacterial activity against methicillin-susceptible Staphylococcus aureus SH1000; assay type: functional
# How it was run: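 MIC in µg/ml, tested in triplicate and averaged, with ciprofloxacin as positive control.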
# Staphylococcus aureus [5] = assay: Antibacterial activity against methicillin-resistant Staphylococcus aureus isolate CBD 635; assay type: functional; how it was run: as §4
# Enterococcus faecalis = assay: Antibacterial activity against Enterococcus faecalis DS16 at 50 ug per disc by Kirby-Bauer disc diffusion assay; assay type: functional; conditions: read-out: DIZ; how it was run: as §3
# Bartonella quintana = assay: Antibacterial activity against Bartonella quintana ATCC VR358 at 20 ug per disc after 7 days by Kirby-Bauer disc diffusion assay; assay type: functional; conditions: ATCC VR358, 168 h, read-out: DIZ; how it was run: as §2
# [6] = Antibacterial activity against Bartonella henselae ATCC 49882 at 20 ug per disc after 7 days by Kirby-Bauer disc diffusion assay; assay type: functional, Bartonella henselae str. Houston-1; conditions: ATCC 49882, 168 h, read-out: DIZ; how it was run: as §2
# Bartonella vinsonii = assay: Antibacterial activity against Bartonella vinsonii ATCC VR152 at 20 ug per disc after 7 days by Kirby-Bauer disc diffusion assay; assay type: functional; conditions: ATCC VR152, 168 h, read-out: DIZ; how it was run: as §2
# [7] = Antibacterial activity against Bartonella henselae ATCC 49882 after 7 days by agar dilution method; assay type: functional, Bartonella henselae str. Houston-1; conditions: ATCC 49882, 168 h
# How it was run: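 Agar dilution on chocolate agar containing compound at 10.0, 1.0 and 0.1 µg/ml, with 2-fold steps at and below 1.0 µg/ml for compounds active there. Controls were DMSO-only and drug-free plates. 25 µl of a McFarland 2.0 suspension in heart infusion broth was spotted and incubated 7 days at 37 °C in 5% CO2. Growth was scored +/− on duplicate plates; triplicate results were averaged.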
# Escherichia coli [8] = assay: Inhibition of Escherichia coli DNA gyrase-mediated formation of supercoiled form of pUC19 at 1 to 100 ug/mL by gel electrophoresis
# How it was run: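 Relaxed circular pUC19 was incubated with purified E. coli DNA gyrase and compound for 1 h at 37 °C. Relaxed and supercoiled DNA were resolved and quantified by gel electrophoresis.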
# [9] = Antibacterial activity against Bartonella henselae Houston-1 infected in human HMEC1 cells assessed as intracellular bacterial load at 1 ug/mL incubated for 96 hrs followed by compound washout measured after 7 days relative to control; assay type: functional, Bartonella henselae str. Houston-1
# How it was run: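 HMEC-1 cells grown in MCDB131 with 10% FBS, EGF and hydrocortisone were infected with B. henselae Houston-1 at MOI 100 for 4 h. Extracellular bacteria were killed with gentamicin (200 µg/ml, 1 h), then compound was added at 0.1 or 1.0 µg/ml for 96 h. After washing, cells were lysed with 0.1% saponin and lysates plated on chocolate agar for 7 days. CFU are given as a percentage of the media-only control.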
# Staphylococcus aureus [10] = assay: Antibacterial activity against methicillin-susceptible Staphylococcus aureus SH1000 at 2.5 fold MIC by serial dilution method; assay type: functional
# How it was run: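 Tryptic soy agar contained compound at 1x, 1.5x, 2.0x or 2.5x the measured MSSA MIC. Cells from 1 ml of an overnight MSSA broth culture were pelleted, resuspended in 100 µl TSB and spread with glass beads. Inoculum cfu was counted by serial dilution onto drug-free agar. Total colonies from at least 3 replicates are reported; frequency is colonies divided by total inoculum.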
# Bartonella henselae = assay: Antibacterial activity against Bartonella henselae infected in african green monkey Vero cells by immunofluorescence staining; assay type: functional
SMILES,zone of inhibition at 50 µg/disc (Staphylococcus aureus [1]) [mm],zone of inhibition at 20 µg/disc (Bartonella elizabethae) [mm],zone of inhibition at 50 µg/disc (Bacillus anthracis) [mm],zone of inhibition at 50 µg/disc (Escherichia coli [2]) [mm],MIC (Staphylococcus aureus [3]) [µg/mL],MIC (Staphylococcus aureus [4]) [µg/mL],MIC (Staphylococcus aureus [5]) [µg/mL],zone of inhibition at 50 µg/disc (Enterococcus faecalis) [mm],zone of inhibition at 20 µg/disc (Bartonella quintana) [mm],zone of inhibition at 20 µg/disc [6] [mm],zone of inhibition at 20 µg/disc (Bartonella vinsonii) [mm],MIC [7] [µg/mL],gyrase inhibition (active/inactive) (Escherichia coli [8]),Activity [9],CFU/ml (Staphylococcus aureus [10]),MIC (Bartonella henselae) [µg/mL]
CCCCC(CC)C(=O)N1CCN(c2cc3c(cc2F)c(=O)c(C(=O)O)cn3C2CC2)CC1 (stereo not drawn),26,12,65,6,> 100,10,> 100,28,6,12,15,–,–,–,–,–
CCCCCC(=O)N1CCN(c2cc3c(cc2F)c(=O)c(C(=O)O)cn3C2CC2)CC1,36,30,77,30,25,20,> 100,38,30,31,21,5,Active,–,–,–
CC(CC(=O)N1CCN(c2cc3c(cc2F)c(=O)c(C(=O)O)cn3C2CC2)CC1)CC(C)(C)C (stereo not drawn),35,8,80,6,> 100,25,> 100,25,7,15,10,1,Active,–,–,–
O=C(O)c1cn(C2CC2)c2cc(N3CCN(C(=O)c4ccccc4)CC3)c(F)cc2c1=O,6,13,49,6,> 100,25,> 100,6,7,21,12,0.2,–,–,–,–
O=C(O)c1cn(C2CC2)c2cc(N3CCNCC3)c(F)cc2c1=O [CIPROFLOXACIN],6,58,42,43,15,10,–,31,6,56,58,0.5,–,<=10%,551,15.2
C[C@H]1COc2c(N3CCN(C)CC3)c(F)cc3c(=O)c(C(=O)O)cn1c23.C[C@H]1COc2c(N3CCN(C)CC3)c(F)cc3c(=O)c(C(=O)O)cn1c23.O [LEVOFLOXACIN],–,–,–,–,–,–,–,–,–,–,–,–,–,–,–,0.84
CCC(CC)C(=O)N1CCN(c2cc3c(cc2F)c(=O)c(C(=O)O)cn3C2CC2)CC1,30,26,81,39,1,> 100,> 100,22,17,33,25,5,–,–,–,–
CCCCCCC(=O)N1CCN(c2cc3c(cc2F)c(=O)c(C(=O)O)cn3C2CC2)CC1,30,20,71,45,> 100,25,> 100,36,20,28,22,10,–,–,–,–
CCCC(CCC)C(=O)N1CCN(c2cc3c(cc2F)c(=O)c(C(=O)O)cn3C2CC2)CC1,6,6,72,6,> 100,10,> 100,26,6,14,6,5,–,–,–,–
CCCCCCCCC(=O)N1CCN(c2cc3c(cc2F)c(=O)c(C(=O)O)cn3C2CC2)CC1,22,12,55,30,10,10,> 100,23,11,6,14,10,–,–,–,–
CC1COc2c(N3CCN(C)CC3)c(F)cc3c(=O)c(C(=O)O)cn1c23 (stereo not drawn) [OFLOXACIN],–,–,–,–,–,–,–,–,–,–,–,–,–,–,–,5.6
C[C@@H]1CN(c2c(F)c(N)c3c(=O)c(C(=O)O)cn(C4CC4)c3c2F)C[C@H](C)N1 [SPARFLOXACIN],–,–,–,–,–,–,–,–,–,–,–,–,–,–,–,6.4
CCCC(=O)N1CCN(c2cc3c(cc2F)c(=O)c(C(=O)O)cn3C2CC2)CC1,6,42,86,48,> 100,> 100,> 100,40,29,34,44,0.5,–,<=10%,–,–
CC(C)(C)C(=O)N1CCN(c2cc3c(cc2F)c(=O)c(C(=O)O)cn3C2CC2)CC1,22,36,80,51,> 100,7.5,> 100,44,33,40,36,–,Active,–,–,–
CCCCCCCC(=O)N1CCN(c2cc3c(cc2F)c(=O)c(C(=O)O)cn3C2CC2)CC1,6,14,65,6,25,25,> 100,29,14,16,15,10,–,–,–,–
CCC(=O)N1CCN(c2cc3c(cc2F)c(=O)c(C(=O)O)cn3C2CC2)CC1,20,57,86,57,> 100,40,> 100,46,58,56,60,0.5,Active,<=10%,0,–
CCCCC(=O)N1CCN(c2cc3c(cc2F)c(=O)c(C(=O)O)cn3C2CC2)CC1,30,35,80,47,1,7.5,> 100,39,35,38,57,5,–,–,–,–
